≈ marks a conversion by molar mass, not a printed value.
Key:
[1] = Inhibition of Mycobacterium tuberculosis H37Rv isocitrate lyase assessed as glyoxylate phenyl hydrazone formation at 10 uM
HepG2 = test: Cytotoxicity against human HepG2 cells assessed as reduction in cell viability after 24 hrs by MTS assay; assay type: cell-based; details: HepG2, 24 h
Procedure, shortened: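 HepG2 hepatocellular carcinoma cells (passage 3–4) were grown in Eagle's MEM with 10% FBS, 1% L-glutamine and non-essential amino acids. Compounds were added from DMSO at eight concentrations in triplicate, with 10% DMSO as the 0% viability control. Viability was read by tetrazolium salt reduction (CellTiter 96 AQueous One). IC50 is the concentration reducing viability to 50% of control.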

[2] = Selectivity index, ratio of IC50 for human HepG2 cells to MIC for atypical mycobacteria
Procedure, shortened: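 Selectivity index = HepG2 IC50 / MIC. HepG2 cells (passage 3–4) grown in Eagle's MEM with 10% FBS, L-glutamine and non-essential amino acids. Compounds added from DMSO, eight concentrations in triplicate, tetrazolium-reduction colorimetric read-out. IC50 is the concentration reducing viability to 50% of control; 10% DMSO as 0% viability.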

Mycobacterium avium [3] = test: Antimycobacterial activity against Isoniazid, rifampicin, ofloxacin and ethambutol-resistant Mycobacterium avium 330/88 assessed as complete growth inhibition after 14 days; assay type: functional; details: 330/88, 336 h
Procedure, shortened: (§1)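 M. tuberculosis 331/88 (H37Rv) inoculum diluted 10-3, M. avium 330/88 diluted 10-5. MIC is the lowest concentration giving complete growth inhibition. Isoniazid and p-aminosalicylic acid as references. Quadruplicate, repeated twice.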

[4] = tested on: Mycobacterium tuberculosis; test: Antimycobacterial activity against Mycobacterium tuberculosis H37Rv 331/88 assessed as complete growth inhibition after 21 days; assay type: functional; details: H37Rv 331/88, 504 h; procedure, shortened: as §1
Mycobacterium avium [5] = test: Antimycobacterial activity against Isoniazid, rifampicin, ofloxacin and ethambutol-resistant Mycobacterium avium 330/88 assessed as complete growth inhibition after 21 days; assay type: functional; details: 330/88, 504 h; procedure, shortened: as §1
Mycobacterium kansasii [6] = test: Antimycobacterial activity against Mycobacterium kansasii 235/80 assessed as complete growth inhibition after 21 days; assay type: functional; details: 235/80, 504 h
Procedure, shortened: (§2)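 Dilutions of M. kansasii inoculum were 10-4 for strain 235/80 and 10-5 for clinical isolate 6509/96. MIC was the lowest concentration giving complete growth inhibition, run in quadruplicate and repeated twice.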

Mycobacterium kansasii [7] = test: Antimycobacterial activity against Mycobacterium kansasii 235/80 assessed as complete growth inhibition after 14 days; assay type: functional; details: 235/80, 336 h; procedure, shortened: as §2
Mycobacterium kansasii [8] = test: Antimycobacterial activity against Mycobacterium kansasii 235/80 assessed as complete growth inhibition after 7 days; assay type: functional; details: 235/80, 168 h; procedure, shortened: as §2
Mycobacterium kansasii [9] = test: Antimycobacterial activity against clinical isolate Mycobacterium kansasii 6509/96 assessed as complete growth inhibition after 14 days; assay type: functional; details: 6509/96, 336 h; procedure, shortened: as §2
Mycobacterium kansasii [10] = test: Antimycobacterial activity against clinical isolate Mycobacterium kansasii 6509/96 assessed as complete growth inhibition after 21 days; assay type: functional; details: 6509/96, 504 h; procedure, shortened: as §2
[11] = tested on: Mycobacterium tuberculosis; test: Antimycobacterial activity against Mycobacterium tuberculosis H37Rv 331/88 assessed as complete growth inhibition after 14 days; assay type: functional; details: H37Rv 331/88, 336 h; procedure, shortened: as §1
[12] = Selectivity index, ratio of IC50 for human HepG2 cells to MIC for Mycobacterium tuberculosis H37Rv; assay type: toxicity, cell-based; details: read-out: Selectivity Index
Procedure, shortened: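 Selectivity index = HepG2 IC50 / MIC. HepG2 cells (passage 3–4) grown in Eagle's MEM with 10% FBS, L-glutamine and non-essential amino acids. Compounds added from DMSO, eight concentrations in triplicate, tetrazolium-reduction colorimetric read-out.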

Mycobacterium kansasii [13] = test: Antimycobacterial activity against clinical isolate Mycobacterium kansasii 6509/96 assessed as complete growth inhibition after 7 days; assay type: functional; details: 6509/96, 168 h; procedure, shortened: as §2

SMILES | inhibition [1] [%] | IC50 (HepG2) [µM] | Selectivity Index [2] | MIC (Mycobacterium avium [3]) [µM] | MIC [4] [µM] | MIC (Mycobacterium avium [5]) [µM] | MIC (Mycobacterium kansasii [6]) [µM] | MIC (Mycobacterium kansasii [7]) [µM] | MIC (Mycobacterium kansasii [8]) [µM] | MIC (Mycobacterium kansasii [9]) [µM] | MIC (Mycobacterium kansasii [10]) [µM] | MIC [11] [µM] | selectivity ratio [12] | MIC (Mycobacterium kansasii [13]) [µM]
CN(C)C(=O)Oc1ccccc1C(=O)Nc1ccccc1 | 10 | 5990 | 6 | 1000 (≈ 284 µg/mL) | 1000 (≈ 284 µg/mL) | 1000 (≈ 284 µg/mL) | 1000 (≈ 284 µg/mL) | 1000 (≈ 284 µg/mL) | 1000 (≈ 284 µg/mL) | 1000 (≈ 284 µg/mL) | 1000 (≈ 284 µg/mL) | 1000 (≈ 284 µg/mL) | 6 | 1000 (≈ 284 µg/mL)
CN(C)C(=O)Oc1ccc(Cl)cc1C(=O)Nc1ccc(Br)cc1 | 9 | 342 | <=5.5 | 62.5 (≈ 24.9 µg/mL) | 16 (≈ 6.36 µg/mL) | 62.5 (≈ 24.9 µg/mL) | 125 (≈ 49.7 µg/mL) | 125 (≈ 49.7 µg/mL) | 62.5 (≈ 24.9 µg/mL) | 62.5 (≈ 24.9 µg/mL) | 62.5 (≈ 24.9 µg/mL) | 16 (≈ 6.36 µg/mL) | 21.4 | 62.5 (≈ 24.9 µg/mL)
O=C(Nc1ccc(F)cc1)c1cc(Cl)ccc1OC(=O)N(c1ccccc1)c1ccccc1 | 22 | > 100 | – | 250 (≈ 115 µg/mL) | 250 (≈ 115 µg/mL) | 250 (≈ 115 µg/mL) | 62.5 (≈ 28.8 µg/mL) | 62.5 (≈ 28.8 µg/mL) | 62.5 (≈ 28.8 µg/mL) | 125 (≈ 57.6 µg/mL) | 125 (≈ 57.6 µg/mL) | 250 (≈ 115 µg/mL) | – | 125 (≈ 57.6 µg/mL)
CN(C(=O)Oc1ccc(Cl)cc1C(=O)Nc1ccc(Cl)cc1)c1ccccc1 | 17 | 289 | <=9 | 250 (≈ 104 µg/mL) | 32 (≈ 13.3 µg/mL) | 250 (≈ 104 µg/mL) | 125 (≈ 51.9 µg/mL) | 125 (≈ 51.9 µg/mL) | 62.5 (≈ 26 µg/mL) | 62.5 (≈ 26 µg/mL) | 125 (≈ 51.9 µg/mL) | 32 (≈ 13.3 µg/mL) | 9 | 32 (≈ 13.3 µg/mL)
CN(C(=O)Oc1ccc(Cl)cc1C(=O)Nc1ccc(C(F)(F)F)cc1)c1ccccc1 | 16 | > 100 | – | 250 (≈ 112 µg/mL) | 125 (≈ 56.1 µg/mL) | 250 (≈ 112 µg/mL) | 125 (≈ 56.1 µg/mL) | 125 (≈ 56.1 µg/mL) | 125 (≈ 56.1 µg/mL) | 125 (≈ 56.1 µg/mL) | 125 (≈ 56.1 µg/mL) | 125 (≈ 56.1 µg/mL) | – | 125 (≈ 56.1 µg/mL)
O=C(Nc1ccc(Cl)cc1)c1cc(Cl)ccc1OC(=O)N(c1ccccc1)c1ccccc1 | 20 | > 100 | – | 250 (≈ 119 µg/mL) | 250 (≈ 119 µg/mL) | 250 (≈ 119 µg/mL) | 125 (≈ 59.7 µg/mL) | 125 (≈ 59.7 µg/mL) | 32 (≈ 15.3 µg/mL) | 62.5 (≈ 29.8 µg/mL) | 62.5 (≈ 29.8 µg/mL) | 250 (≈ 119 µg/mL) | – | 32 (≈ 15.3 µg/mL)
Nc1ccc(C(=O)O)c(O)c1 [AMINOSALICYLIC ACID] | 10 | 2240 | <2.2 | 32 (≈ 4.9 µg/mL) | 62.5 (≈ 9.57 µg/mL) | 125 (≈ 19.1 µg/mL) | > 1000 | 1000 (≈ 153 µg/mL) | 125 (≈ 19.1 µg/mL) | 125 (≈ 19.1 µg/mL) | 500 (≈ 76.6 µg/mL) | 62.5 (≈ 9.57 µg/mL) | 35.8 | 32 (≈ 4.9 µg/mL)
O=C(Nc1ccc(C(F)(F)F)cc1)c1cc(Cl)ccc1O | 6 | 0.36 | – | 4 (≈ 1.26 µg/mL) | 2 (≈ 0.631 µg/mL) | 8 (≈ 2.53 µg/mL) | 4 (≈ 1.26 µg/mL) | 4 (≈ 1.26 µg/mL) | 2 (≈ 0.631 µg/mL) | 4 (≈ 1.26 µg/mL) | 4 (≈ 1.26 µg/mL) | 1 (≈ 0.316 µg/mL) | – | 2 (≈ 0.631 µg/mL)
CN(C)C(=S)Oc1ccccc1C(=O)Nc1ccccc1 | 6 | > 500 | – | > 1000 | > 1000 | > 1000 | > 1000 | > 1000 | > 1000 | > 1000 | > 1000 | > 1000 | – | > 1000

— ChEMBL document CHEMBL3352384, “Synthesis and biological activity of new salicylanilide N,N-disubstituted carbamates and thiocarbamates” (Bioorg Med Chem, 2014)
